{
  "source": "ChEMBL document CHEMBL1135550",
  "about": "“Highly potent geminal bisphosphonates. From pamidronate disodium (Aredia) to zoledronic acid (Zometa)” (J Med Chem, 2002)",
  "key": {"[1]": {"species_on_record": "Rattus norvegicus", "experiment": "Effective dose for increased serum urea level rats after a treatment period of 1 hr in renal tolerability model", "format": "functional"}, "[2]": {"species_on_record": "Rattus norvegicus", "experiment": "Effective dose for increased mucosal permeability of perfused ileal loop in rats after a treatment period of 2 hr in intestinal tolerability model", "format": "functional"}, "[3]": {"species_on_record": "Rattus norvegicus", "experiment": "Effective dose for increased cancellous bone area in young interact rats after a treatment period of 10 days", "format": "functional", "settings": "240 h"}, "[4]": {"tested_on": "Rattus norvegicus", "experiment": "Effective dose after subcutaneous administration to TPTX rats for 50% reduction of hypercalcemia", "format": "functional", "settings": "sc", "outline": "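Young male rats (130-150 g) were thyroparathyroidectomized and allowed 4 days to recover, then fasting serum was sampled. Animals with serum Ca above 1.88 mM were discarded, and the rest were randomized into groups of 5. On days 5-8, 1,25(OH)2D3 (125 pmol/kg sc) was given with graded sc doses of bisphosphonate, and total serum calcium was measured. ED50 is the sc dose halving the hypercalcemia.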"}, "[5]": {"species_on_record": "Mus musculus", "experiment": "Inhibition of bone resorption in the calvaria assay of mouse", "format": "functional"}, "[6]": {"species_on_record": "Rattus norvegicus", "experiment": "Effective dose for increased urinary excretion of MDH in rats after a treatment period of 14 days in renal tolerability model", "format": "functional, Urine"}, "[7]": {"species_on_record": "Rattus norvegicus", "experiment": "Effective dose for increased cancellous bone calcium in young interact rats after a treatment period of 10 days", "format": "functional", "settings": "240 h"}, "[8]": {"species_on_record": "Rattus norvegicus", "experiment": "Effective dose for increased cancellous bone hydroxy proline in young interact rats after a treatment period of 10 days", "format": "functional", "settings": "240 h"}, "[9]": {"species_on_record": "Rattus norvegicus", "experiment": "Effective dose for increased radiographic bone density in young interact rats after a treatment period of 10 days", "format": "functional", "settings": "240 h"}, "[10]": {"experiment": "Therapeutic ratio comparing nephrotoxic potential versus bone antiresorptive potency ( reciprocal of ED50 (TPTX assay) / the total urinary malate dehydrogenase excretion)", "format": "ADME", "settings": "urine; read-out: Therapeutic ratio", "outline": "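Ratio = (1/TPTX ED50 in mg/kg) ÷ total urinary malate dehydrogenase units, pooled from eight 24-h urine collections after starting repeated sc dosing. ED50 model: young male rats (130-150 g), thyroparathyroidectomized, 4-day recovery; rats with fasting serum Ca above 1.88 mM excluded; groups of 5. Days 5-8: 1,25(OH)2D3 125 pmol/kg sc plus graded sc bisphosphonate. ED50 = dose halving the hypercalcemia (total serum calcium).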"}, "[11]": {"species_on_record": "Mus musculus", "experiment": "Inhibition of mineralization in the calvaria assay of mouse", "format": "functional", "outline": "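In vitro mineralization assay in mouse calvaria cultures. The read-out is calcium incorporation into the calvaria.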"}, "[12]": {"experiment": "Ratio of calvaria mineralization to calvaria bone resorption", "format": "functional"}},
  "data": [
    {"compound": "NCCC(O)(P(=O)(O)O)P(=O)(O)O", "note": "[PAMIDRONIC ACID]", "values": [
      {"measurement": "ED100", "setting": "[1]", "value": 11, "unit": "mg/kg"},
      {"measurement": "NOL", "setting": "[2]", "value": 10, "unit": "mM"},
      {"measurement": "ED50", "setting": "[3]", "value": 0.0071, "unit": "mg/kg"},
      {"measurement": "ED50", "setting": "[4]", "value": 0.061, "unit": "mg/kg"},
      {"measurement": "IC50", "setting": "[5]", "value": 0.2, "unit": "µM"},
      {"measurement": "NOL", "setting": "[6]", "value": 0.1, "unit": "mg/kg"},
      {"measurement": "ED50", "setting": "[7]", "value": 0.0227, "unit": "mg/kg"},
      {"measurement": "ED50", "setting": "[8]", "value": 0.21, "unit": "mg/kg"},
      {"measurement": "ED50", "setting": "[9]", "value": 0.39, "unit": "mg/kg"},
      {"measurement": "selectivity ratio", "setting": "[10]", "value": 1.2},
      {"measurement": "IC50", "setting": "[11]", "value": 100, "unit": "µM"},
      {"measurement": "Ratio", "setting": "[12]", "value": 500}
    ]}
  ]
}
